Screens deposited in PubChem BioAssay by several laboratories.
S1P4 antagonist: blocks the human S1P4 receptor; S1P4-expressing cells, antagonist mode, reporter read-out; O95977; 220,000 compounds, 0.26% hits; inhibition, % at 4.98 µM; in the data active means inhibition above about 29%
S1P4 ag: activates the human S1P4 receptor | O95977 | S1P4-expressing cell line, agonist reporter assay | activation, % at 4.98 µM | 220,000 compounds, 0.35% hits | AID 1509; in the data active means activation above about 11%
Hsp70 act: Hsp70 transcriptional activation, primary screen | 200,000 compounds, 0.04% hits | HeLa Hsp70 promoter luciferase reporter, luminescence; scaled: vehicle 0, proteasome-inhibitor control 100% | activation, % at 10 µM;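 active means activation above the mean across all tested compounds plus 3 SD, cutoff set per campaign, cut at about 5.5% in these data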
Dynein cargo inh: dynein cargo transport inhibition; 3617.4 mouse cells, GR-EGFP nuclear translocation imaging; test concentration mostly 20 µM; stimulated with dexamethasone, 1 µM; hits give low values; z-score, hits read low; 220,000 compounds, 0.47% hits; AID 1381;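 active means plate z-score of nuclear minus cytoplasmic receptor signal below a set negative limit, without overly bright fluorescence or cell loss, cut at about -3.5 in these data, passing the limit was not always enough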;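 further: z-score of nuclear minus cytoplasmic ring GR-EGFP intensity difference per well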
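Schedule: 48 h induction, then 1 h compound, then 30 min agonist, 37 °C. Buffer or medium: tetracycline-free induction medium containing charcoal-stripped FBS. Reagent: 1.0 µM final dexamethasone stimulus. Evaluation: nuclear versus cytoplasmic GR-EGFP signal, averaged per well. Signal: high-content fluorescence imaging after fixation.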
Mdm2 ligase inh: blocks human Mdm2 ubiquitin ligase activity. cell-based MDM2 ubiquitination luciferase reporter, 2 h; 0 = plate control, 100 = twice control, blank-subtracted. signal enhancement, % at 5 µM. 210,000 compounds, 0.11% hits. AID 1230;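 active means signal enhancement of 30% or more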;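 further: luminescence tracks abundance of the self-degrading MDM2-luciferase fusion protein; higher signal means inhibition of MDM2 E3 ligase activity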
Target sequence (Q00987 whole entry, looked up, the tested form may be a part): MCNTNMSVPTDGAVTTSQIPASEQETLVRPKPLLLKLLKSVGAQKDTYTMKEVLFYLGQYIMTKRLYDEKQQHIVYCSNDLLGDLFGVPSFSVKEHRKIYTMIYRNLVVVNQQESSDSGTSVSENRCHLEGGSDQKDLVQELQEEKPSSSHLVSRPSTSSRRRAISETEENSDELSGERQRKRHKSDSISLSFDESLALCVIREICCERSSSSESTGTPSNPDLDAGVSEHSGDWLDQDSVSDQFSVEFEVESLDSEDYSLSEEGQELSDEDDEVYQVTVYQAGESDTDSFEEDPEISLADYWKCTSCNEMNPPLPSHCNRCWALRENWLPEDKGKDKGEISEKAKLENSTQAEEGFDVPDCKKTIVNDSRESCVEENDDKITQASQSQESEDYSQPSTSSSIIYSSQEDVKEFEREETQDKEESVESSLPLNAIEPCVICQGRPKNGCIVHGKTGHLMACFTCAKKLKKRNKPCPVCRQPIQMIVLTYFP
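Test system: stable mammalian line carrying autodegrading MDM2–luciferase fusion reporter; quantity: 2000 cells in each well; times: 4 h cell settling then 2 h compound exposure, 37 °C; detection: luminescence with SteadyLite reagent, 15 min at room temperature; evaluation: percent signal gain over controls, blank-subtracted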
S1P3 antag-1: blocks the human S1P3 receptor. Q99500. CHO S1P3 NFAT-BLA reporter, FRET fluorescence, antagonist mode. inhibition, % at 4.98 µM. 170,000 compounds, 0.27% hits;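 active means inhibition above the plate cutoff, the mean inhibition of test wells on that plate plus 3 SD, cut at about 28% in these data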;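 further: cells challenged with S1P at its EC80 of 0.8 µM; blue over green emission ratio from cleaved BLA substrate after 4 h stimulation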
S1P3 antag-2: human S1P3 receptor antagonism, confirmation. 240 compounds, 30% hits. shares compounds with S1P3 antag-1. inhibition, % at 4.98 µM. CHO S1P3 NFAT-BLA reporter, FRET, antagonist mode;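 active means inhibition above the hit threshold that was computed for the earlier primary screen, cut at about 30% in these data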
Numbers stand for hits; n = inactive; x = no result shown. Compounds with a hit are over-represented: about 1.3% of the library has one in this group of screens.

SMILES	S1P4 antagonist	S1P4 ag	Hsp70 act	Dynein cargo inh	Mdm2 ligase inh	S1P3 antag-1	S1P3 antag-2
C/C(=N/NC(=O)c1cc(-c2ccc(Cl)s2)[nH]n1)c1ccco1	n	n	x	n	n	32	n
O=C(NC1CCCC1)c1cc(COc2ccc3ncccc3c2)on1	n	n	x	n	n	35	n
COC(=O)CCC(=O)N1CN2CN(C(=O)CCC(=O)OC)CC([N+](=O)[O-])(C2)C1	n	n	x	n	n	n	x
Nc1ccc2nc3c(=O)n(C4CCCCC4)c(=O)[nH]c3nc2c1	n	n	x	n	x	30	n
CCN(CC)S(=O)(=O)c1cccc(C(=O)NC(C)C(c2cccs2)N2CCCC2)c1 (stereo not given)	n	n	n	n	n	29	n
CC(C)c1ccc(NCCC(=O)c2cccs2)cc1	n	n	n	n	n	30	n
Cc1ccc(NC(=O)C(OC(=O)c2ccc(C=O)cc2)c2ccccc2)cc1Cl (stereo not given)	n	n	n	n	n	30	n
O=C(COC(=O)c1cnc(Cl)c(Cl)c1)NCCC1=CCCCC1	n	n	n	n	n	33	n
COc1ccc(CN(CC2CCC(C(=O)O)CC2)C(=S)Nc2cc(C)ccc2C)cc1 (stereo not given)	n	n	n	n	n	33	n
O=C(CCC1CCCC1)Nc1ccc([N+](=O)[O-])cn1	n	n	n	n	n	32	n
CSc1ccc(/C=C/c2cc(=O)c3ccccc3[nH]2)cc1	n	n	n	n	n	30	n
CC12CCC(C(=O)NNc3ccccc3)(C(=O)C1=O)C2(C)C (stereo not given)	n	n	x	n	x	n	x
Cc1c(N=C2N=C(NC(=O)Nc3ccc(Cl)cc3)c3ccccc32)c(=O)n(-c2ccccc2)n1C	n	n	n	n	n	40	n
NNC(=O)c1csc(Cc2c(Cl)sc3ccc(Cl)cc23)n1	n	n	x	n	n	n	x
O=C(O/N=C\c1ccc(N2CCCCC2)c([N+](=O)[O-])c1)c1ccc(Cl)cc1Cl	n	n	n	n	n	x	x
NS(=O)(=O)c1ccc(-n2cccc2C=O)cc1	n	n	n	n	n	n	x
O=C(CSc1n[nH]c(-c2ccncc2)n1)c1cccc([N+](=O)[O-])c1	n	n	n	n	n	n	x
C/C(=N/NC(=O)c1ccccn1)c1ccco1	n	n	n	n	n	x	x
CCOc1ccc(C(CC(=O)O)NC(=O)COc2ccccc2OC)cc1OC (stereo not given)	n	n	n	n	n	n	x
CCN1/C(=C/c2ccc3cc(C)ccc3[n+]2CC)Sc2cc(C)ccc21	n	n	n	n	n	39	n
CC(=O)Nc1ncc(Cc2cccc(Cl)c2)s1	n	n	n	n	x	28	n
C/C(=N\Nc1cccc(Cl)c1)C1(C)N(O)C(C)(C)C(c2ccco2)=[N+]1[O-] (stereo not given)	n	n	x	n	n	n	x
Cn1c(SCc2ccccc2)nnc1-c1ccc2nonc2c1	n	n	x	n	n	30	n
c1ccc(Cc2nnc3n2N=C(c2ccccc2)CS3)cc1	n	n	n	n	n	29	n
CC(Oc1ccccc1)C(=O)NC1=NCCS1 (stereo not given)	n	n	n	n	x	n	x
SMILES	S1P4 antagonist	S1P4 ag	Hsp70 act	Dynein cargo inh	Mdm2 ligase inh	S1P3 antag-1	S1P3 antag-2
C=CCN(c1ccccc1)S(=O)(=O)c1cccc(C(=O)OCC(=O)NCCOC)c1	n	n	x	n	x	n	x
COc1ccccc1NC(=O)c1ccc(NC(=O)Cc2n[nH]c(=O)c3ccccc23)cc1	n	n	x	n	n	n	x
CSc1nsc(/C=C/Nc2ccc(Cl)cc2)c1C#N	n	n	n	n	n	x	x
CCOC(=O)N1CCN(C(=O)c2cc(-c3ccc(OCC)cc3)nc3ccccc23)CC1	n	n	n	n	n	n	x
COc1ccc(-c2cc(C(=O)NNC3=NCCC3)c3c(C)nn(-c4ccccc4)c3n2)cc1	n	n	n	n	n	n	x
COc1ccc(-c2[nH]ncc2N=Nc2cc(C)cc(C)c2)cc1	n	n	n	n	n	38	n
O=C(Nc1cc(C(F)(F)F)cc(C(F)(F)F)c1)Nc1cnn(-c2ccc([N+](=O)[O-])cc2)c1C(F)(F)F	n	n	x	n	n	n	x
